Laboratory results reported in ChEMBL document CHEMBL3045952, “Design, synthesis, and fungicidal activity of novel analogues of pyrrolnitrin” (J Agric Food Chem, 2009).
In brackets after ≈: the same amount, converted by molar mass.

Key:
Fusarium graminearum [1] = test: Fungicidal activity against Fusarium graminearum assessed as mycelium growth inhibition at 50 ug/mL by mycelium growth rate method; format: functional; conditions: read-out: GI
Outline: (§1)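 In vitro mycelium growth rate method, with fenpiclonil as control. Compounds were tested at 50, 20 and 10 μg mL-1. Mycelial diameters were measured once the mycelia had grown completely. Inhibition (%) = (D1 − D2)/D1 × 100, where D1 is the mean mycelial diameter in the blank and D2 is the mean diameter with compound.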

Fusarium oxysporum [2] = test: Fungicidal activity against Fusarium oxysporum assessed as mycelium growth inhibition at 50 ug/mL by mycelium growth rate method; format: functional; conditions: read-out: GI; outline: as §1
Alternaria solani [3] = test: Fungicidal activity against Alternaria solani assessed as mycelium growth inhibition at 50 ug/mL by mycelium growth rate method; format: functional; conditions: read-out: GI; outline: as §1
Mycosphaerella arachidis [4] = test: Fungicidal activity against Mycosphaerella arachidis assessed as mycelium growth inhibition at 50 ug/mL by mycelium growth rate method; format: functional; conditions: read-out: GI; outline: as §1
Fusarium oxysporum [5] = test: Fungicidal activity against Fusarium oxysporum assessed as mycelium growth inhibition by mycelium growth rate method; format: functional, organism-based
Outline: (§2)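 EC50 was calculated by the […] from in vitro growth-rate inhibition ratios. Inhibition (%) = (D1 − D2)/D1 × 100, taken from mean mycelial diameters of the blank (D1) and the treated plates (D2) once mycelia had grown completely. Fenpiclonil served as control.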

[6] = test system: Botryosphaeria berengeriana; test: Fungicidal activity against Botryosphaeria berengeriana assessed as mycelium growth inhibition at 50 ug/mL by mycelium growth rate method; format: functional; conditions: read-out: GI; outline: as §1
Alternaria solani [7] = test: Fungicidal activity against Alternaria solani assessed as mycelium growth inhibition by mycelium growth rate method; format: functional, organism-based; outline: as §2
[8] = test system: Botryosphaeria berengeriana; test: Fungicidal activity against Botryosphaeria berengeriana assessed as mycelium growth inhibition by mycelium growth rate method; format: functional, organism-based; outline: as §2
Fusarium graminearum [9] = test: Fungicidal activity against Fusarium graminearum assessed as mycelium growth inhibition by mycelium growth rate method; format: functional, organism-based; outline: as §2
Mycosphaerella arachidis [10] = test: Fungicidal activity against Mycosphaerella arachidis assessed as mycelium growth inhibition by mycelium growth rate method; format: functional, organism-based; outline: as §2
Fusarium graminearum [11] = test: Fungicidal activity against Fusarium graminearum assessed as mycelium growth inhibition at 20 ug/mL by mycelium growth rate method; format: functional; conditions: read-out: GI; outline: as §1
Alternaria solani [12] = test: Fungicidal activity against Alternaria solani assessed as mycelium growth inhibition at 10 ug/mL by mycelium growth rate method; format: functional; conditions: read-out: GI; outline: as §1
[13] = test system: Botryosphaeria berengeriana; test: Fungicidal activity against Botryosphaeria berengeriana assessed as mycelium growth inhibition at 10 ug/mL by mycelium growth rate method; format: functional; conditions: read-out: GI; outline: as §1
Fusarium graminearum [14] = test: Fungicidal activity against Fusarium graminearum assessed as mycelium growth inhibition at 10 ug/mL by mycelium growth rate method; format: functional; conditions: read-out: GI; outline: as §1
Alternaria solani [15] = test: Fungicidal activity against Alternaria solani assessed as mycelium growth inhibition at 20 ug/mL by mycelium growth rate method; format: functional; conditions: read-out: GI; outline: as §1
Mycosphaerella arachidis [16] = test: Fungicidal activity against Mycosphaerella arachidis assessed as mycelium growth inhibition at 10 ug/mL by mycelium growth rate method; format: functional; conditions: read-out: GI; outline: as §1
Mycosphaerella arachidis [17] = test: Fungicidal activity against Mycosphaerella arachidis assessed as mycelium growth inhibition at 20 ug/mL by mycelium growth rate method; format: functional; conditions: read-out: GI; outline: as §1
Fusarium oxysporum [18] = test: Fungicidal activity against Fusarium oxysporum assessed as mycelium growth inhibition at 20 ug/mL by mycelium growth rate method; format: functional; conditions: read-out: GI; outline: as §1
Fusarium oxysporum [19] = test: Fungicidal activity against Fusarium oxysporum assessed as mycelium growth inhibition at 10 ug/mL by mycelium growth rate method; format: functional; conditions: read-out: GI; outline: as §1
[20] = test system: Botryosphaeria berengeriana; test: Fungicidal activity against Botryosphaeria berengeriana assessed as mycelium growth inhibition at 20 ug/mL by mycelium growth rate method; format: functional; conditions: read-out: GI; outline: as §1

| Structure (SMILES) | inhibition of growth at 50 µg/mL (Fusarium graminearum [1]) [%] | inhibition of growth at 50 µg/mL (Fusarium oxysporum [2]) [%] | inhibition of growth at 50 µg/mL (Alternaria solani [3]) [%] | inhibition of growth at 50 µg/mL (Mycosphaerella arachidis [4]) [%] | EC50 (Fusarium oxysporum [5]) [µg/mL] | inhibition of growth at 50 µg/mL [6] [%] | EC50 (Alternaria solani [7]) [µg/mL] | EC50 [8] [µg/mL] | EC50 (Fusarium graminearum [9]) [µg/mL] | EC50 (Mycosphaerella arachidis [10]) [µg/mL] | inhibition of growth at 20 µg/mL (Fusarium graminearum [11]) [%] | inhibition of growth at 10 µg/mL (Alternaria solani [12]) [%] | inhibition of growth at 10 µg/mL [13] [%] | inhibition of growth at 10 µg/mL (Fusarium graminearum [14]) [%] | inhibition of growth at 20 µg/mL (Alternaria solani [15]) [%] | inhibition of growth at 10 µg/mL (Mycosphaerella arachidis [16]) [%] | inhibition of growth at 20 µg/mL (Mycosphaerella arachidis [17]) [%] | inhibition of growth at 20 µg/mL (Fusarium oxysporum [18]) [%] | inhibition of growth at 10 µg/mL (Fusarium oxysporum [19]) [%] | inhibition of growth at 20 µg/mL [20] [%] |
| --- | --- | --- | --- | --- | --- | --- | --- | --- | --- | --- | --- | --- | --- | --- | --- | --- | --- | --- | --- | --- |
| N#Cc1c[nH]cc1-c1cccc(Cl)c1Cl [FENPICLONIL] | 100 | 18 | 100 | 100 | > 50 | 100 |  |  |  |  |  |  |  |  |  |  |  |  |  |  |
| O=[N+]([O-])c1cc([N+](=O)[O-])c(-c2ccsc2)cc1F | 100 | 100 | 68 | 100 | 4.42 (≈ 16.5 µM) | 100 | 25.2 (≈ 94 µM) | 4.41 (≈ 16.4 µM) | 27.5 (≈ 103 µM) | 7.16 (≈ 26.7 µM) |  |  |  |  |  |  |  |  |  |  |
| O=[N+]([O-])c1c(Cl)c(Cl)cc(Cl)c1-c1ccsc1 | 47 | 36 | 49 | 50 | > 50 | 90 | > 50 | 36.7 (≈ 119 µM) | > 50 | > 50 |  |  |  |  |  |  |  |  |  |  |
| O=[N+]([O-])c1cc(F)c(Cl)cc1-c1ccsc1[N+](=O)[O-] | 20 | 39 | 61 | 18 |  | 42 |  |  |  |  | 4 | 48 | 12 | 0 | 54 | 0 | 5 | 28 | 14 | 36 |
| O=[N+]([O-])c1cc(Cl)ccc1-c1ccsc1 | 39 | 75 | 55 | 25 |  | 80 |  |  |  |  | 21 | 0 | 14 | 13 | 20 | 0 | 6 | 43 | 25 | 38 |
| O=[N+]([O-])c1ccc(F)cc1-c1ccsc1 | 65 | 87 | 75 | 25 |  | 72 |  |  |  |  | 43 | 5 | 0 | 21 | 25 | 0 | 12 | 50 | 18 | 36 |
| O=[N+]([O-])c1cc(-c2cc(Cl)c(F)cc2[N+](=O)[O-])cs1 | 0 | 10 | 25 | 16 |  | 14 |  |  |  |  | 0 | 0 | 0 | 0 | 16 | 0 | 11 | 7 | 0 | 2 |
| O=[N+]([O-])c1sccc1-c1c(Cl)cc(Cl)c(Cl)c1[N+](=O)[O-] | 0 | 22 | 34 | 40 |  | 40 |  |  |  |  | 0 | 0 | 0 | 0 | 26 | 5 | 25 | 0 | 0 | 13 |
| O=[N+]([O-])c1cc(Cl)cc(Cl)c1-c1ccsc1[N+](=O)[O-] | 0 | 28 | 38 | 27 |  | 27 |  |  |  |  | 0 | 16 | 2 | 0 | 32 | 0 | 11 | 14 | 10 | 17 |
